Source: PubChem
Hits are enriched below; roughly 1.9% of the tested compounds scored in any of these assays.
F508del corr: correctors of CFTR F508del function in bronchial epithelial cells; CFBE cells, YFP halide quenching; stimulated with forskolin plus potentiator P3; % fluorescence drop versus neutral controls; activity (quench increase), % at 7.58 µM; actives 0.36% (n = 350,000);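 active = mean added fluorescence quench of at least 8% versus neutral control, with both replicates also reaching 8%; inconclusive = only one of the mean or replicate conditions met; inactive = mean below 8% and not both replicates reaching 8%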;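 note: cells transiently co-express mutant CFTR-F508del with the halide-sensitive YFP; corrector assay measuring rescue of mutant channel to the surface after 24 h compound exposure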
DENV2 CPE: DENV2-induced cell death inhibition. actives 1.7% (n = 350,000). CPE inhibition, % at 9.99 µM. DENV2-infected cells, cytopathic effect rescue, plate reader. AID 651640; in the data active = CPE inhibition above about 20%, passing the limit was not always enough; inconclusive = no clear call, values can overlap the other calls; tested in BHK-21 cells;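 note: 0% = median of neutral control wells and 100% = median of positive control wells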
PGC1a acetyl inh: PGC1a acetylation modulation, inhibitor mode; inhibition, % at 15.6 µM; U2OS PGC1a acetylation, AlphaScreen anti-acetyl-lysine; with virally co-expressed GCN5 acetyltransferase; AID 651687; actives 0.17% (n = 350,000);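 active = every replicate shows inhibition of at least 40%; inconclusive = mean inhibition at least 40% but some replicate below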;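 note: 0% = neutral control wells and 100% = positive control wells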
XiGFP reactiv: X-chromosome reactivation activator | activation, % at 7.58 µM | actives 0.055% (n = 360,000) | XiGFP mouse fibroblasts, % GFP-positive cells imaging, 3 d; cells co-treated with 5-aza-dC sensitizer; scaled so ellipticine positive control = 100%;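 active = mean normalized replicate activation at least 10% and every replicate at or above 10%; inconclusive = only one of the two criteria met; inactive = mean below 10% and not all replicates reach 10%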;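 note: 0% = median of on-plate neutral control wells and 100% = ellipticine 6 µM median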
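material = 68-5-11 XiGFP fibroblast line | medium = DMEM plus 5-aza-dC sensitizer | schedule = 3 days compound exposure | benchmarks = positive control ellipticine, 6 µM final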
Cneo AK release: causes C. neoformans cell lysis; adenylate kinase release luminescence, 4 h; normalised: neutral wells 0, clomiphene wells 100; lysis activity, % at 15 µM; actives 0.2% (n = 360,000); AID 651654;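 active = mean lysis activity across replicates of at least 80%, whatever share of replicates individually reach that level; inactive = mean lysis activity below 80%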
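read-out = cell lysis signal | test system = log-phase Cryptococcus neoformans yeast cells | input = cells at 5 × 10^6 per mL | medium = fresh YPD growth medium | signal = luminescent adenylate kinase detection reagent | timing = 4 h at 37 °C static, read 1 h later | dosing = single dose | controls = Clomiphene as positive lysis control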
FN deposit inh: fibronectin deposition inhibition; AH1F fibroblasts, Alexa488-fibronectin deposition fluorescence, overnight; inhibition, % at 12.6 µM; actives 0.086% (n = 350,000);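 active = mean inhibition across replicates of 30% or more, regardless of how many single replicates reach that level; inconclusive = mean under 30% yet at least half of replicates reach 30%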;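 note: positive control wells lacked labelled fibronectin entirely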
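material = AH1F fibroblast monolayer depositing Alexa488-labelled fibronectin into matrix | amount = 10000 AH1F cells/well | buffer or medium = DMEM plus 2% serum, read in PBS | incubation = 1 h cell adhesion before compound, then overnight fibronectin incubation | detection = fluorescence at 485 nm excitation, 525 nm emission | evaluation = percent inhibition as loss of matrix-bound fibronectin fluorescence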
Starred values were filed as active, the others as inactive; ? = inconclusive; · = not tested or not shown.

SMILES	F508del corr	DENV2 CPE	PGC1a acetyl inh	XiGFP reactiv	Cneo AK release	FN deposit inh
COc1cc(C(=O)NCC(c2ccco2)N2CCc3ccccc32)cc(OC)c1OC (stereo not drawn)	1	92*	·	0	·	-2
COc1ccc(CN(C)C[C@@H]2Oc3ccc(NC(=O)Nc4ccc(F)cc4)cc3CC(=O)N([C@H](C)CO)C[C@H]2C)cc1	-2	-1	-7	0	115*	·
Cc1ccc(Cl)cc1N1CCN(CC(O)COC(C)C)CC1 (stereo not drawn)	-1	33*	-3	0	·	5
C[C@@H]1CN([C@@H](C)CO)C(=O)c2cc(NS(=O)(=O)c3cn(C)cn3)ccc2O[C@@H](C)CCCCO[C@@H]1CN(C)C(=O)CCC(F)(F)F	-1	5	-4	0	-2	·
C[C@H](CO)N1C[C@H](C)[C@@H](CN(C)S(=O)(=O)c2ccc(Cl)cc2)OCc2cn(nn2)CCCC1=O	-2	16	-6	0	·	-5
COc1ccc(NC(=O)N(C)C[C@@H]2Oc3ccc(NC(=O)Nc4cccc5ccccc45)cc3C(=O)N([C@H](C)CO)C[C@@H]2C)cc1	-2	?	-2	0	50	·
O=C(C[C@@H]1CC[C@H]2[C@@H](COC[C@@H](O)CN2C(=O)c2cccnc2)O1)NCc1ccc(-c2ccccc2)cc1	-2	27*	-2	0	3	1
CC(C)NC(=O)N1CCCCN2[C@@H](CO)[C@@H](c3ccc(C#CC4CC4)cc3)[C@@H]2C1	-1	40*	9	0	0	·
Cc1noc(C)c1S(=O)(=O)Nc1ccc2c(c1)C(=O)N([C@H](C)CO)C[C@H](C)[C@H](CN(C)Cc1ccncc1)O2	-2	2	-4	-1	91*	·
C[C@H](O)[C@@H]1CN2CCc3ccc(-c4ccc5c(c4)OCO5)cc3[C@@H]2C[C@@H]1N(C)Cc1ccccc1	1	3	·	0	·	-4
COc1cccc2c1C(CO)N1C(C#N)C3CC(C(=O)O)C(C1C2)N3C (stereo not drawn)	-9	-11	66*	·	0	·
CCN1C(=O)/C(=C/C=C2\C=CN(CC)c3ccccc32)SC1=S	·	·	-3	0	-2	1
CC(C)CC#Cc1cnc2c(c1)C(=O)N([C@H](C)CO)C[C@H](C)[C@@H](CN(C)Cc1cccc(F)c1)O2	4	-14	-18	0	88*	·
COc1ccc(NC(=O)c2nc(C)c(C3(C)CC(c4cccnc4)=NO3)s2)cc1 (stereo not drawn)	17*	0	·	1	-5	2
C[C@@H]1CN([C@@H](C)CO)C(=O)c2cc(NS(=O)(=O)c3cn(C)cn3)ccc2O[C@@H](C)CCCCO[C@H]1CN(C)C(=O)CCC(F)(F)F	-2	7	-19	0	-3	·
Cc1cccc(OCCn2c(=O)n(C)c3ccccc32)c1	1	69*	-14	0	-2	3
C[C@H](CO)N1C[C@H](C)[C@@H](CN(C)C(=O)Nc2ccc3c(c2)OCO3)Oc2ccc(NC(=O)Nc3ccc(F)cc3)cc2CC1=O	-1	23*	5	-1	0	5
C[C@H](CO)N1C[C@H](C)[C@H](CN(C)Cc2ccc(C(F)(F)F)cc2)Oc2c(NC(=O)CCCCCC(=O)Nc3ccccc3N)cccc2C1=O	-4	-9	-9	-1	·	-6
C[C@@H]1CCCCO[C@@H](CN(C)S(=O)(=O)c2cn(C)cn2)[C@H](C)CN([C@@H](C)CO)C(=O)c2cc(NS(=O)(=O)c3ccc(Cl)cc3)ccc2O1	0	28*	-27	0	2	-8
C[C@@H]1CCCCO[C@@H](CN(C)Cc2ccc(Cl)c(Cl)c2)[C@@H](C)CN([C@H](C)CO)C(=O)c2cc(NC(=O)c3ccncc3)ccc2O1	0	-6	-6	0	1	3
CO[C@@H]1CN(C)C(=O)c2ccc(NC(=O)c3ccc(Oc4ccccc4)cc3)cc2OC[C@H](C)NC[C@@H]1C	-3	?	1	1	-1	12
Cc1ccc(C(=O)N2CCN(c3ncccn3)CC2)cc1	-2	10	80*	0	1	6
CC(=O)N1CC2(C1)[C@H](c1ccc(-c3ccc(C#N)cc3)cc1)[C@H](CO)N2CCC(F)(F)F	3	33*	-1	0	·	·
CN(C)C(=O)C[C@@H]1CC[C@H]2[C@@H](COC[C@@H](O)CN2CC2CCCC2)O1	1	-2	6	0	-1	-7
CC(=O)Nc1cccc(-c2ccnc3c2CC(C)(C(=O)Nc2cccc(C(F)(F)F)c2)O3)c1 (stereo not drawn)	-2	4	-5	0	2	30*
SMILES	F508del corr	DENV2 CPE	PGC1a acetyl inh	XiGFP reactiv	Cneo AK release	FN deposit inh
COc1ccc2c3c(n(C)c2c1)[C@H](CO)N(C(=O)C1CCOCC1)CC31CCN(Cc2cccc(F)c2)CC1	-1	-2	·	0	·	·
CCCNC(=O)N1CC2(CN(S(=O)(=O)CC)C2)c2c([nH]c3cc(OC)ccc23)[C@H]1CO	2	-2	-5	0	·	·
C[C@H]1CN([C@@H](C)CO)C(=O)Cc2cc(NC(=O)Nc3ccc4c(c3)OCO4)ccc2O[C@@H]1CN(C)S(C)(=O)=O	3	26*	-3	0	·	·
C[C@@H]1CN([C@H](C)CO)C(=O)Cc2cc(NS(=O)(=O)c3cccs3)ccc2O[C@@H]1CN(C)C(=O)Nc1cccc2ccccc12	-1	-5	-5	0	2	·
CCNC(=O)[C@@H]1[C@@H](CO)[C@@H]2Cn3c(ccc(-c4ccccc4OC)c3=O)[C@@H]2N1S(C)(=O)=O	-3	-7	·	1	3	·
CCCC#Cc1cnc2c(c1)C(=O)N([C@@H](C)CO)C[C@H](C)[C@@H](CN(C)Cc1ccc3c(c1)OCO3)O2	3	-11	7	1	·	·
CO[C@@H]1CN(C)C(=O)c2ccc(NC(=O)c3ccccc3)cc2OC[C@@H](C)N(C(=O)C2CC2)C[C@H]1C	2	26*	-13	0	·	4
c1ccc(COc2cccc(CN3CCCCC3)c2)cc1	3	0	·	0	0	-3
Cc1noc(C)c1NC(=O)Nc1ccc2c(c1)C(=O)N([C@@H](C)CO)C[C@H](C)[C@H](CN(C)C(=O)NC1CCCCC1)OCCCC[C@@H](C)O2	-3	29*	-6	0	-3	·
